One data set deals with Carbonic anhydrase 1 (Homo sapiens, UniProt P00915). Nature of the data set: Inhibition of recombinant human CA1 expressed in Escherichia coli assessed as reduction in CO2 hydration by stopped flow assay. Put shortly:
(§1)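 Stopped-flow assay following the CA-catalysed hydration of CO2 (the physiological reaction); Ki values from three determinations, errors within ±5% of the reported value.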

In the next data set the target is Carbonic anhydrase 2 (Homo sapiens, UniProt P00918). As to the kind of experiment: Inhibition of recombinant human CA2 expressed in Escherichia coli assessed as reduction in CO2 hydration by stopped flow assay. The gist of the method:
as §1

Another data set has as its target Carbonic anhydrase 4 (Homo sapiens, UniProt P22748). As to the kind of experiment: Inhibition of recombinant human CA4 expressed in Escherichia coli assessed as reduction in CO2 hydration by stopped flow assay. The gist of the method: as §1
For another data set, the target named is Carbonic anhydrase 9 (Homo sapiens, UniProt Q16790). Nature of the data set: Inhibition of recombinant human CA9 expressed in Escherichia coli assessed as reduction in CO2 hydration by stopped flow assay. Put shortly: as §1
Data set [1] concerns Staphylococcus aureus. Nature of the data set: Antibacterial activity against Staphylococcus aureus ATCC 43300 at 20 uM relative to control. It counts as functional. Put shortly:
(§2)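 Screened by CO-ADD at a single concentration of 20 µM; growth inhibition above 50% at this concentration was classed as a hit. Strains and sources are given in Supplementary Information.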

The subject of data set [2] is Escherichia coli. As to the kind of experiment: Antibacterial activity against Escherichia coli ATCC 25922 at 20 uM relative to control. It is filed as functional. The gist of the method: as §2
A further data set has as its system Klebsiella pneumoniae. As to the kind of experiment: Antibacterial activity against Klebsiella pneumoniae ATCC 700603 at 20 uM relative to control. It is filed as functional. Put shortly: as §2
A further data set deals with Acinetobacter baumannii. As to the kind of experiment: Antibacterial activity against Acinetobacter baumannii ATCC 19606 at 20 uM relative to control. It is filed as functional, ATCC 19606 = CIP 70.34 = JCM 6841. The gist of the method:
as §2

For the next data set, the system named is Pseudomonas aeruginosa. Nature of the data set: Antibacterial activity against Pseudomonas aeruginosa ATCC 27853 at 20 uM relative to control. It counts as functional. The gist of the method:
as §2

Another data set concerns Candida albicans. Nature of the data set: Antifungal activity against Candida albicans ATCC 90028 at 20 uM by resazurin dye based assay relative to control. It is filed as functional. The gist of the method: as §2
The test system of another data set is Cryptococcus neoformans. As to the kind of experiment: Antifungal activity against Cryptococcus neoformans var. grubii H99 ATCC 208821 at 20 uM by resazurin dye based assay relative to control. It is filed as functional. Put shortly:
as §2
(Alamar Blue is a resazurin reagent that responds to reducing activity.)

For data set [3], the system named is Staphylococcus aureus. As to the kind of experiment: Antibacterial activity against Staphylococcus aureus ATCC 43300. It counts as functional.
Data set [4] has as its system Escherichia coli. As to the kind of experiment: Antibacterial activity against Escherichia coli ATCC 25922. It is filed as functional.
Data set [5] is described as follows: Cytotoxicity against HEK293 cells. It counts as cell-based. Particulars: human.

≈ marks a conversion by molar mass, not a printed value.

Sequence of Carbonic anhydrase 1 (P00915 whole entry): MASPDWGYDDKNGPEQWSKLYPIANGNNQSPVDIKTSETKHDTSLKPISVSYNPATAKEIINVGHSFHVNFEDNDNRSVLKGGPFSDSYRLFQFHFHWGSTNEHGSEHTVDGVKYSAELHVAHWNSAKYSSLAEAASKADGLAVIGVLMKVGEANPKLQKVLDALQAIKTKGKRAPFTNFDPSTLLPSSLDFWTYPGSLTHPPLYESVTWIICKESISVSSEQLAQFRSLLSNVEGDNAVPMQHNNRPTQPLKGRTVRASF
Sequence of Carbonic anhydrase 4 (P22748 whole entry): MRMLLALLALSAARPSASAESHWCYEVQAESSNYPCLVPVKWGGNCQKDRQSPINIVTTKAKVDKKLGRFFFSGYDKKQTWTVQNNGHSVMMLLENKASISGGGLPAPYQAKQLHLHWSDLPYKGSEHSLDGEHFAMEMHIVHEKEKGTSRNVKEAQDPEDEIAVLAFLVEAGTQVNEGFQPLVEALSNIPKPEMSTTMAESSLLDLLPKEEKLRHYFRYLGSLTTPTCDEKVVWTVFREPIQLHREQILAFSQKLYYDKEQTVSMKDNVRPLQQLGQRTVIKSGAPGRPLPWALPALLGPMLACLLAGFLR

As to `Nc1nc(Cl)nc2c1ncn2[C@@H]1O[C@H](COS(N)(=O)=O)[C@@H](O)[C@H]1O`, the Ki on Carbonic anhydrase 1 is 167 nM; on Carbonic anhydrase 2, 65.2 nM; at Carbonic anhydrase 4, 234 nM; on Carbonic anhydrase 9, 143 nM. Moreover, the Activity result with Staphylococcus aureus [1] is recorded as “<=50%”; with Escherichia coli [2], more than 50%; in the data set on Klebsiella pneumoniae, “<=50%”; in the data set on Acinetobacter baumannii, “<=50%”; in the data set on Pseudomonas aeruginosa it was “<=50%”; with Candida albicans, “<=50%”. For the same compound, the Activity result in the data set on Cryptococcus neoformans is recorded as “<=50%”. Also, the MIC in the data set on Staphylococcus aureus [3] was more than 20 µM; in the data set with Escherichia coli [4], 5 µM (≈ 1.9 µg/mL). The CC50 in data set [5] was less than 150 nM.

With `Nc1ncnc2c1ncn2[C@@H]1O[C@H](COS(N)(=O)=O)[C@@H](O)[C@H]1O`, the Ki at Carbonic anhydrase 1 was 6350 nM; at Carbonic anhydrase 2, 3410 nM; at Carbonic anhydrase 4 it was 4450 nM; on Carbonic anhydrase 9, 3100 nM. Besides, the Activity is recorded as more than 50% in the data set on Staphylococcus aureus [1]; “<=50%” in the data set on Escherichia coli [2]; “<=50%” with Klebsiella pneumoniae; “<=50%” in the data set with Acinetobacter baumannii; “<=50%” in the data set on Pseudomonas aeruginosa; “<=50%” in the data set on Candida albicans. In addition, the Activity result with Cryptococcus neoformans is reported as “<=50%”. Moreover, the MIC against Staphylococcus aureus [3] is 10 µM (≈ 3.46 µg/mL); in the data set with Escherichia coli [4], more than 20 µM. Also, the CC50 in data set [5] was 800 nM.

The term Ki denotes a measure of affinity in units of concentration, obtained from inhibition or displacement. The term MIC denotes the lowest concentration that inhibits growth of the organism. Usually CC50 stands for the concentration that lowers cell viability or growth by half. A higher CC50 goes with better tolerance by the cells.

Source of the values: ChEMBL document CHEMBL4229396, “Synthesis, structure and bioactivity of primary sulfamate-containing natural products” (Bioorg Med Chem Lett, 2018).
